Entries after “also recorded” stand apart in the source; their conditions may differ.
What was measured:
[1] = system: HT1080 cells; test: Cellular adhesion assay on collagen or fibronectin; type: cell-based, human; details: 30 min at 37 °C
How it was run: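 HT1080 cells seeded in 96-well plates coated with a thin layer of collagen or fibronectin (5 μg/mL in PBS). Cells were held 30 min at 37 °C with test compound. Wells were then washed and the cells fixed in 4% paraformaldehyde and stained with DAPI. Adherent cells were imaged and counted automatically.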

[2] = system: HT1080 cells; test: Immunofluorescence of HT1080 cells; type: cell-based, human; details: for MMP-9 cell surface localization: 50 μM; for formation of FAK and PAX adhesion junctions: 50 μM overnight
How it was run: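 HT1080 cells were fixed in 4% paraformaldehyde/PBS and blocked in 5% BSA/PBS. Staining used anti-MMP-9 (anti-rabbit Alexa 488) with anti-α4 and/or anti-β1 integrin (anti-mouse Alexa 568), or anti-p-FAK Tyr576/577 (Alexa 568) and anti-p-PAX Tyr118 (Alexa 488). Nuclei were counterstained with DAPI, and images were taken by two-photon laser-scanning confocal microscopy.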

[3] = biological target: APMA-activated MMP-9 (Homo sapiens, UniProt P14780); test: Fluorogenic peptide assay of MMP-9 catalytic activity; type: biochemical; details: 10 μM fluorogenic peptide, 2 h; for inhibition of MMP-9 catalytic activity: 50 μM compound
Chain of APMA-activated MMP-9 (P14780 107-707 limits assumed): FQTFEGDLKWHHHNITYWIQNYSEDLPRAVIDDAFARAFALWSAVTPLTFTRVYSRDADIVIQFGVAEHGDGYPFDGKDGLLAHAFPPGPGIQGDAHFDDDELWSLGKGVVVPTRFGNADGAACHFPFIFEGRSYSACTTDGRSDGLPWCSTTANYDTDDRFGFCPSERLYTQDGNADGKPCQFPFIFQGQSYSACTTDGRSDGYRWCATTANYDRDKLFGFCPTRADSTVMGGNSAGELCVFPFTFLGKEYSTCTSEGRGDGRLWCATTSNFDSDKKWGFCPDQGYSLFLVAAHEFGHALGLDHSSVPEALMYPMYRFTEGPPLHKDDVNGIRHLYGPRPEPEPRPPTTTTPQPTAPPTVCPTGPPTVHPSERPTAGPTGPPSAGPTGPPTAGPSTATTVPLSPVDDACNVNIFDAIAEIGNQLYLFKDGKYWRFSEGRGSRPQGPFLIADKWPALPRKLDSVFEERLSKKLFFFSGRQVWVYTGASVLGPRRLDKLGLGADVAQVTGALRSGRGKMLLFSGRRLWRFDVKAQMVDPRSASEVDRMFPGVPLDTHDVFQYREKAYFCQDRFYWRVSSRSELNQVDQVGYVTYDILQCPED
How it was run: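 Recombinant proMMP-9 was activated overnight at 37 °C in TNC buffer with 1 mM APMA. […] Fluorescence (ex 320/em 405 nm) was read every 10 min over 2 h.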

[4] = system: HT1080 cells on chicken embryo CAM; test: Chorioallantoic membrane; type: in vivo; details: final concentration estimated 0.5 μM, 7-day incubation, vs DMSO and 1f
How it was run: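 Ex ovo chick embryos were inoculated at day 10 with pretreated GFP-expressing HT1080 cells in a 3 mg/mL collagen solution seeded atop the CAM. Compound was added from a 100 μM stock (estimated final 0.5 μM), with DMSO control. After 7 days at 37 °C, CAM segments were formalin-fixed, OCT-embedded, cut at 6 μm and H&E stained. GFP+ cells were scored by fluorescence microscopy.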

[5] = system: HT1080 fibrosarcoma cells; test: Two-dimensional dot migration assay, HT1080 cells; type: cell-based, human; details: 50 µM, relative to control groups
[6] = system: EGFR, AKT, Erk1/2, Src, FAK, PAX phosphorylation; test: Immunoblot of downstream signaling phosphorylation in HT1080 cells; type: cell-based, human; details: 50 μM
How it was run: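 HT1080 cells transiently expressing Myc-tagged MMP-9 were treated with 50 μM compound. Lysates were run on 10% SDS-PAGE and immunoblotted for phospho-Src Tyr418, phospho-FAK Tyr576/577 and phospho-PAX Tyr118.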

[7] = system: closely related MMPs; details: cited from earlier work
[8] = system: cancer metastasis; details: in vivo mouse xenograft model; cited from earlier work
[9] = system: MMP-9; details: cited from earlier work
[10] = system: HT1080 cells on chicken embryo CAM; test: Chorioallantoic membrane; type: in vivo; details: final concentration estimated 0.5 μM, 4-day incubation, vs DMSO and 1f
How it was run: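 Fertilized white chicken eggs were incubated 3 days at 37 °C and 70% humidity, then cultured ex ovo in Petri dishes. HT1080 cells adsorbed onto a gelatin sponge were implanted on the CAM. Compound was added from a 100 μM stock (estimated final 0.5 μM); DMSO served as control. Blood vessels surrounding the sponge were counted on day 4 at 37 °C.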

[11] = system: proMMP-9-mediated cancer cell migration; details: in vitro; cited from earlier work
[12] = system: COS-1 cells; test: MTT cell viability, COS-1 cells; type: cell-based, monkey; details: 24 h
How it was run: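 COS-1 cells stably expressing vector control or proMMP-9 cDNA were treated 24 h with DMSO, 50 μM compound, or 100 nM staurosporine (positive control for acute toxicity). Viability was assessed by MTT.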

[13] = system: proMMP-14 expressing COS-1 cells; test: Two-dimensional dot migration assay, COS-1 cells expressing proMMP-14; type: cell-based, monkey; details: 50 μM
How it was run: (§1)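 COS-1 cells expressed vector pQCXIP, proMMP-2, proMMP-9 or proMMP-14 (polyethylenimine transfection, 48 h at 37 °C); expression was checked by immunoblot of lysates and serum-free medium. Cells were mixed 1:1 with neutralized type I collagen (3 mg/mL) on ice, and 1 μL dots (1 × 10^7 cells/mL) were set. Dots were covered with complete medium ± 50 μM compound for 18 h, then fixed and DAPI-stained, and migrated cells were counted.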

[14] = system: proMMP-2 expressing COS-1 cells; test: Two-dimensional dot migration assay, COS-1 cells expressing proMMP-2; type: cell-based, monkey; details: 50 μM
How it was run: as §1

[15] = biological target: T1, proMMP-2 (Homo sapiens, UniProt P08253); test: Saturated transfer difference; type: binding; details: compound:protein 38:1 (300 µM:8 µM), 4 °C
T1 sequence (P08253 30-660 limits assumed): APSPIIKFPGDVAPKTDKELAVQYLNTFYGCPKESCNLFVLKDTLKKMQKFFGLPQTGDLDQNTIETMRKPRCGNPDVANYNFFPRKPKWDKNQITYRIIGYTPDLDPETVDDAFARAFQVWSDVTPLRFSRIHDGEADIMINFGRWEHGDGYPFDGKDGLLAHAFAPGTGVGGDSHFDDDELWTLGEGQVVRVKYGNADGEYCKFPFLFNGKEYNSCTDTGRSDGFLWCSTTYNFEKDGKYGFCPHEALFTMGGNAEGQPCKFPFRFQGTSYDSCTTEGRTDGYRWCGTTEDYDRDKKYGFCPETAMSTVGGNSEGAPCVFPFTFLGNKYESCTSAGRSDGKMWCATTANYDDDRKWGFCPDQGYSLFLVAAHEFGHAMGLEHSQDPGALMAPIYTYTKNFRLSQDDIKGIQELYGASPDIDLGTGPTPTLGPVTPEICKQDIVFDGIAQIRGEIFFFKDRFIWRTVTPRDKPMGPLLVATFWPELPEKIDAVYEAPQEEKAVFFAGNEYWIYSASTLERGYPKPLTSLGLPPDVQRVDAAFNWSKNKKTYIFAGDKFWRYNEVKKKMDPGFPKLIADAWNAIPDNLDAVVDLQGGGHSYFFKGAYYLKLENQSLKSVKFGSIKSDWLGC

[16] = system: proMMP-9/MMP-2PEX; test: Tryptophan fluorescence binding assay with chimera proMMP-9/MMP-2PEX; set-up: species or system human; details: chimera with MMP-2 PEX domain, 0.5 μM
How it was run: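 Purified recombinant chimera (0.5 μM) was titrated with test compound in TNC buffer (50 mM Tris-HCl, 10 mM CaCl2, pH 7.5). A buffer-only addition served as the protein stability control. After each addition the sample was stirred 1 min at RT, excited at 280 nm, and scanned 300–425 nm, averaging three scans. Kd was fitted to ΔF/ΔFMax, where ΔF is the emission shift in nm.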

[17] = biological target: T2, proMMP-9 (Homo sapiens, UniProt P14780); test: Tryptophan fluorescence blue-shift binding assay with proMMP-9
T2 sequence (P14780 20-707 limits assumed): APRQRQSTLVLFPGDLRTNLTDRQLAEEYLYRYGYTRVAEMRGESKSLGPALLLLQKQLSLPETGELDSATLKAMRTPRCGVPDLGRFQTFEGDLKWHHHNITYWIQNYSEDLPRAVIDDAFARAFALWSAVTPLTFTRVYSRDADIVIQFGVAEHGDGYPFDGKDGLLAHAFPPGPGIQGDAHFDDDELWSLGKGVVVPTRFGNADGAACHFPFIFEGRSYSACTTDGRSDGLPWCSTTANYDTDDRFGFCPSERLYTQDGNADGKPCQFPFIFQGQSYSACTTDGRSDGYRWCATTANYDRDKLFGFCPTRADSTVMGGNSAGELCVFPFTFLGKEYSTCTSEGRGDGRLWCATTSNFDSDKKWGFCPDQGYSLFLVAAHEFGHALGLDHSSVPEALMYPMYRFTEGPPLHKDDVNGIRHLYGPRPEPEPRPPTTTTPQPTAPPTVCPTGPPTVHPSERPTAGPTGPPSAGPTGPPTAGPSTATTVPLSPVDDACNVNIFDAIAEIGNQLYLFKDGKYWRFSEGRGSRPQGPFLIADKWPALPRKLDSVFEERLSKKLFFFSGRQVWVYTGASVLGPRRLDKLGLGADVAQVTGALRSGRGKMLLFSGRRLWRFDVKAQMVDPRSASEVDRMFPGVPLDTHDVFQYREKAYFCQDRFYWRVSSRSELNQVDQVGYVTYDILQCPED

[18] = system: HT1080 fibrosarcoma cells; test: Chronic toxicity in HT1080 fibrosarcoma cells; type: cell-based, human; details: 100 μM, retreated every 3 days for 9 days; data not shown
How it was run: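 HT1080 cells were cultured in complete medium with or without compound, with medium and compound replaced repeatedly over 9 days. Viability was measured daily by MTT: 4 h at 37 °C, then formazan solubilised and absorbance read at 570 nm.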

[19] = system: EGFR-CD44 and EGFR-β1 integrin; test: Co-immunoprecipitation of endogenous EGFR in HT1080 cells; type: cell-based, human; details: 50 μM
[20] = biological target: T2, proMMP-9; test: Saturated transfer difference; type: binding; details: compound:protein 38:1 (300 µM:8 µM), 4 °C

In the case of `CNC(=O)[C@@H](NC(=O)[C@H](CC(C)C)[C@H](O)C(=O)NO)C(C)(C)C` [Marimastat, reference compound], the “cell adhesion to collagen or fibronectin” value ([1]; 80 nM Marimastat) is reported as “no observable effect on cell attachment”, the “formation of focal adhesion contact sites” value ([2]; 80 nM marimastat) is reported as “did not prevent the formation of focal adhesion contact sites” and the “substrate cleavage by activated MMP-9” value ([3]; 250 nM Marimastat) is reported as “no substrate cleavage was observed”.
For `CCCc1cc(=O)nc(SCC(=O)Nc2ccc(OC(F)F)cc2)[nH]1` [Compound 1a, N-(4-Difluoromethoxyphenyl)-2-(4-oxo-6-propyl-1,4-dihydropyrimidin-2-ylthio)acetamide], the “invasion of CAM tissue by HT1080 cells” value [4] was “reduced invasion of CAM tissue”, the inhibition of migration [5] was “the same inhibition potency was observed” and the “cell adhesion to collagen or fibronectin” value ([1]; 50 µM) was “inhibited cellular adhesion”. The “MMP-9 cell surface localization” value [2] was “loss of MMP-9 from the cell surface”, the “formation of FAK and PAX adhesion junctions” value [2] was “decrease in the formation of FAK and PAX adhesion junctions” and the “phosphorylation of Src Tyr418 and downstream FAK Tyr576/577 and PAX Tyr118” value [6] was “reduced Src^Tyr418 phosphorylation”. For the same compound, the “binding to closely related MMPs” value [7] was “does not bind to closely related MMPs”, the “inhibition of MMP-9 catalytic activity” value [3] was “No inhibition of the catalytic activity was observed” and the cancer metastasis [8] was “effectively prevented cancer metastasis”. For the same compound, the “inhibition of MMP-9 enzymatic activity” value [9] was “did not inhibit MMP-9 enzymatic activity”, the “angiogenic potential of HT1080 cells (neovascularization)” value [10] was “significantly reduced the angiogenic potential” and the “proMMP-9-mediated cancer cell migration and proliferation” value [11] was “inhibited proMMP-9-mediated cancer cell migration and proliferation”.
With `CN[C@@H]1C[C@H]2O[C@@](C)([C@@H]1OC)n1c3ccccc3c3c4c(c5c6ccccc6n2c5c31)C(=O)NC4` [STS, staurosporine, reference compound] the cell death ([12]; 100 nM, positive control) was “Significant cell death”.
With `O=C(CCCSc1nc2c(c(=O)[nH]1)CCCC2)Nc1ccc(F)cc1` [Compound 3c, N-(4-Fluorophenyl)-4-(4-oxo-3,4,5,6,7,8-hexahydroquinazolin-2-ylthio)butanamide] the “invasion of CAM tissue by HT1080 cells” value [4] was “blocks cancer cell invasion of the basement membrane; also recorded: reduced invasion of CAM tissue”, the inhibition of migration [5] was “the same inhibition potency was observed” and the “cell adhesion to collagen or fibronectin” value ([1]; 50 µM) was “inhibited cellular adhesion”. The “inhibition of proMMP-14 mediated cell migration” value [13] was “lack of inhibition”, the “inhibition of proMMP-2 mediated cell migration” value [14] was “lack of inhibition” and the “MMP-9 cell surface localization” value [2] was “loss of MMP-9 from the cell surface”. The “formation of FAK and PAX adhesion junctions” value [2] was “decrease in the formation of FAK and PAX adhesion junctions”, the “phosphorylation of Src Tyr418 and downstream FAK Tyr576/577 and PAX Tyr118” value [6] was “reduced Src^Tyr418 phosphorylation” and the “inhibition of MMP-9 catalytic activity” value [3] was “No inhibition of the catalytic activity was observed”. For the same compound, the “decrease in cell growth” value ([12]; 50 μM, nonstatistically significant) was 8%, the “STD NMR peaks” value [15] was “not in the presence of proMMP-2” and the “shift in tryptophan fluorescence upon titration” value [16] was “no shift in fluorescence was observed”. The “binding affinity relative to parent compound 1a” value ([17]; Kd comparison) was “four times tighter”, the “maximal λMax shift” value ([17]; after treatment with 25 μM inhibitor, ex 280 nm) was 9 nm and the Kd ([17]; tryptophan fluorescence, purified recombinant proMMP-9 0.5 μM, TNC buffer pH 7.5) was 320 nM. For the same compound, the “cell death (chronic toxicity)” value [18] was “No cell death was observed”, the “angiogenic potential of HT1080 cells (neovascularization)” value [10] was “reduces angiogenesis; also recorded: significantly reduced the angiogenic potential” and the “interaction between EGFR-CD44 and EGFR-β1 integrin” value [19] was “Decreased interaction between EGFR-CD44 and EGFR-β1 integrin”. The “STD NMR peaks” value [20] was “STD peaks were observed in the presence of proMMP-9”.

Reference: PMC5697452 (ACS Chemical Biology, 2017)
